Test results reported in ChEMBL document CHEMBL1155769 (Antimicrob Agents Chemother, 2007).
Active and inactive are the calls of the source. No cut-off for these calls is given here.

Experiments:
[1] = Binding affinity to heme in phosphate buffer at pH 7.4 by Hills plot
[2] = Toxicity against human erythrocytes assessed as potentiation of heme-induced hemolysis in presence of variable concentration of heme; assay type: cell-based; details: erythrocyte
Outline: (§1)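 Washed fresh human erythrocytes (0.5% in PBS, pH 7.4) were used. Heme, either 0–20 µM with 10 µM drug or 10 µM with various drug concentrations, was preincubated 10 min in PBS, then cells were added. Plates were shaken 2 h at 37°C and read at 630 nm. Percent hemolysis was calculated relative to a cells-only control. Error bars are SD.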

[3] = Binding affinity to heme in HEPES buffer at pH 7.4 after 30 mins by Jobs plot
Outline: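 Continuous-variation (Job's) plot: drug–heme mixtures in 40% DMSO buffered with 20 mM HEPES, pH 7.4, total heme plus drug held at 10 µM. Incubated 30 min at room temperature (25°C). Differential absorbance at 400 nm was taken as mixture minus summed heme and drug absorbance. Mean ± SEM of three independent experiments.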

[4] = Toxicity against human erythrocytes assessed as potentiation of heme-induced hemolysis at 10 uM in presence of heme; assay type: cell-based; details: erythrocyte
Outline: as §1

[5] = Toxicity against human erythrocytes assessed as heme-induced hemolysis up to 30 uM in absence of heme; assay type: cell-based; details: erythrocyte
Outline: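 Fresh heparinized human donor erythrocytes, washed six times in PBS, pH 7.4, used as a 0.5% suspension. Drugs up to 30 µM without heme were tested. Hemolysis was followed by turbidity at 630 nm, with a cells-only well taken as 0% hemolysis.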

[6] = Binding affinity to heme in HEPES buffer at pH 7.4 upto 60 uM after 30 mins by Jobs plot
Plasmodium falciparum = assay: Antimalarial activity against chloroquine-sensitive Plasmodium falciparum D6 infected in human erythrocytes after 48 hrs; assay type: functional, organism-based; details: D6, 48 h
Outline: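 Human erythrocytes infected with chloroquine-sensitive P. falciparum clone D6, mainly rings, at 4% parasitemia and 5% hematocrit. Cultured in RPMI 1640 with 10% human AB serum, with serial drug dilutions in triplicate. Incubated 48 h at 37°C in a candle jar. Parasitized cells per 10,000 counted on Giemsa-stained thin smears. Inhibition vs drug-free control was plotted, and IC50 (µM) read graphically.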

[7] = Inhibition of beta-hematin formation after 16 hrs
[8] = Binding affinity to heme in HEPES buffer at pH 7.4 upto 20 uM after 30 mins by Jobs plot
Outline: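 Continuous-variation (Job's) method: drug and heme mixed in 40% DMSO buffered with 20 mM HEPES, pH 7.4, at a constant combined final concentration of 10 µM. Mixtures were held 30 min at room temperature (25°C). Differential absorbance at 400 nm was taken as the mixture absorbance minus the summed heme and drug absorbances. Three independent experiments, mean ± SEM.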

Activity [1] | Activity [3] | Activity [6] | IC50 (Plasmodium falciparum) [nM] | Ka [1] [×10⁵ /M] | IC50 [7] [nM] | Activity [8] | Structure (SMILES) | Activity [2] | Activity [4] | Activity [5]
inactive | inactive |  |  |  |  |  | COc1cc(NC(C)CCCN)c2ncccc2c1 (centres undefined) [PRIMAQUINE] | Not Active | Not Active | Not Active
 |  | Active | 100 | 0.61 | 2900 |  | COc1cc(NC(C)CCCN)c2nc(C(C)(C)C)ccc2c1 (centres undefined) |  | Dose-dependent effect | Not Active
 |  |  |  |  |  | Active | CCN(CC)CCCC(C)Nc1ccnc2cc(Cl)ccc12 (centres undefined) [CHLOROQUINE] |  | Dose-dependent effect | Not Active
